How the values were obtained:
Assay type in all cases: tissue-based
[1] = target: T1, Amine oxidase [flavin-containing] A (Rattus norvegicus, UniProt P21396); assay: Inhibition of MAO-A in rat liver homogenate by spectrophotometry-based Holt method
T1 sequence (P21396 whole entry): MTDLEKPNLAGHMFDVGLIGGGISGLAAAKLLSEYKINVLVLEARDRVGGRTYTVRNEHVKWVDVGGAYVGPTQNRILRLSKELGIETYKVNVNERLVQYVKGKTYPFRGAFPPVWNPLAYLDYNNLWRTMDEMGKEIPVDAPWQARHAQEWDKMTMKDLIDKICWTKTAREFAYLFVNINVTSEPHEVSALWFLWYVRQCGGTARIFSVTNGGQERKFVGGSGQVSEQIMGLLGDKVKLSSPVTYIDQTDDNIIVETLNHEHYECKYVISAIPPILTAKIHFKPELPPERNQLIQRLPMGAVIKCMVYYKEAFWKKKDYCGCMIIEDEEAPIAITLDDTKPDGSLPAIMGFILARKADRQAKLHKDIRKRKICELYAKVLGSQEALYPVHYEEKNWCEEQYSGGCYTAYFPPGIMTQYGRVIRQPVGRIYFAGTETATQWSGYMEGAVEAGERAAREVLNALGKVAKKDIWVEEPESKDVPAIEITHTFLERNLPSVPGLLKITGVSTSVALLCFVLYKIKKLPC

[2] = target: T2, Amine oxidase [flavin-containing] B (Rattus norvegicus, UniProt P19643); assay: Inhibition of MAO-B in rat liver homogenate by spectrophotometry-based Holt method
T2 sequence (P19643 whole entry): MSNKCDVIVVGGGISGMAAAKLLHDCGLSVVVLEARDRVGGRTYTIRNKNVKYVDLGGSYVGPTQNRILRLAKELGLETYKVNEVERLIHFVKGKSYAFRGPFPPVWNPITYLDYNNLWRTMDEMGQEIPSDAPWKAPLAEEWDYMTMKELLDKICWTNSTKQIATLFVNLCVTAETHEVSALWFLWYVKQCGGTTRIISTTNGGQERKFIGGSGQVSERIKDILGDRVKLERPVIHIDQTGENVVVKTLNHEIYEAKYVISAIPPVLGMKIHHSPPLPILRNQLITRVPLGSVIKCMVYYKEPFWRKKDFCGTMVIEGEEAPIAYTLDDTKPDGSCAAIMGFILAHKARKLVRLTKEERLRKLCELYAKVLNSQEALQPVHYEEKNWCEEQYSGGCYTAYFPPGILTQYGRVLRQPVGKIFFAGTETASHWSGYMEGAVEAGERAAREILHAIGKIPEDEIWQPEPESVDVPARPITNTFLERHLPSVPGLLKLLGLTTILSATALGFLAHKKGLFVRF

Rattus norvegicus = species on record: Rattus norvegicus; assay: Selectivity ratio of Ki for MAO-A in rat liver homogenate to Ki for MAO-B in rat liver homogenate
In short: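 Rat liver MAO; isoform isolated by blocking the other with pargyline or clorgyline. p-Tyramine substrate (2.5 mM for MAO-B). Inhibitor (DMSO) pre-incubated with homogenate 60 min, 37 °C. Holt coupled assay (vanillinic acid, 4-aminoantipyrine, peroxidase; potassium phosphate pH 7.6) read at 498 nm, 37 °C, 60 min. Ki from kinetics, mean of three experiments; index = Ki(MAO-A)/Ki(MAO-B).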

Structure (SMILES): Cc1ccc(S(=O)(=O)N2N=C(c3ccccc3O)CC2c2ccccc2O)cc1 (stereo not given)
- Ki [1]: 360 nM
- Ki [2]: 620 µM

Structure (SMILES): Oc1ccc(C2CC(c3ccccc3O)=NN2)cc1 (stereo not given)
- Ki [1]: 3900 nM
- Ratio Ki (Rattus norvegicus): 6.49
- Ki [2]: 0.6 µM

Structure (SMILES): O=S(=O)(c1ccccc1)N1N=C(c2ccccc2O)CC1c1ccc(O)cc1 (stereo not given)
- Ki [1]: 680 nM
- Ki [2]: 700 µM

Structure (SMILES): Cc1ccc(S(=O)(=O)N2N=C(c3ccccc3O)CC2c2ccc(O)cc2)cc1 (stereo not given)
- Ki [1]: 600 nM

Structure (SMILES): Oc1ccccc1C1=NNC(c2ccccc2O)C1 (stereo not given)
- Ki [1]: 3700 nM
- Ratio Ki (Rattus norvegicus): 4.74
- Ki [2]: 0.78 µM

Structure (SMILES): N=C(NO)N1N=C(c2ccccc2O)CC1c1ccccc1O (stereo not given)
- Ki [1]: 15700 nM
- Ki [2]: 96.8 µM

Structure (SMILES): O=S(=O)(c1ccccc1)N1N=C(c2ccccc2O)CC1c1ccccc1O (stereo not given)
- Ki [1]: 910 nM
- Ki [2]: 1550 µM

Structure (SMILES): O=C(c1ccccc1)N1N=C(c2ccccc2O)CC1c1ccccc1O (stereo not given)
- Ki [1]: 800 nM

Structure (SMILES): O=C(c1ccccc1)N1N=C(c2ccccc2O)CC1c1ccc(O)cc1 (stereo not given)
- Ki [1]: 5770 nM
- Ki [2]: 20300 µM

Structure (SMILES): N=C(NO)N1N=C(c2ccccc2O)CC1c1ccc(O)cc1 (stereo not given)
- Ki [1]: 10600 nM
- Ki [2]: 210 µM

— ChEMBL document CHEMBL1153160, “Towards development of selective and reversible pyrazoline based MAO-inhibitors: Synthesis, biological evaluation and docking studies” (Bioorg Med Chem Lett, 2010)
